Source: PubChem
p97 inhibitor – inhibitors of human p97 ATPase, primary screen, biochemical | AID 1481, 2009 | recombinant p97 ATPase, Kinase-Glo ATP luminescence, 3 h | Transitional endoplasmic reticulum ATPase (Homo sapiens), P55072 | inhibition, % at 8 µM | actives 0.42% (n = 220,000); in the data active means inhibition above about 15%;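 further: 0% = DMSO vehicle and 100% = wells lacking enzyme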
Arbovirus inh – antivirals against arbovirus infection, primary screen, cell-based, full library, 10K replicate subset | arbovirus infection cell-based antiviral screen | AID 1251, 2008 | actives 0.37% (n = 200,000) | inhibition, % at 10 µM; in the data active means inhibition above about 30%
DTT redox prof – compounds producing H2O2 with reducing agent – biochemical, NIH compound library profiling, artefact control for MLSCN library redox annotation, primary screen; DTT-dependent redox cycling H2O2, phenol red/HRP absorbance; 100% = 100 µM peroxide control, 0% = buffer; activation, % at 10 µM; actives 0.03% (n = 200,000); AID 878, 2007;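 active means activation of at least 50% relative to the plate's high and low controls in the primary single-dose screen; inactive means activation below 50%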;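 further: compound incubated with DTT at 0.8 mM final as the reducing agent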
Wee1 stabilizer – Wee1 degradation inhibitors, primary screen, cell-based, HeLa, Wee1K328M-luciferase, luminescence | Wee1-like protein kinase (Homo sapiens), P30291 | HeLa Luc-Wee1K328M stability; 100% = proteasome inhibitor MG132 effect | reporter increase, % at 5 µM | actives 1.2% (n = 220,000);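 active means activation above the mean of all tested compounds plus 3 SD, set per screening run, cut at about 8.8% in these data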;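 further: cells exposed to compound for 20 h before luminescence read; 0% = DMSO alone and 100% = MG132 at 30 µM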
Target sequence (P30291 whole entry K328M): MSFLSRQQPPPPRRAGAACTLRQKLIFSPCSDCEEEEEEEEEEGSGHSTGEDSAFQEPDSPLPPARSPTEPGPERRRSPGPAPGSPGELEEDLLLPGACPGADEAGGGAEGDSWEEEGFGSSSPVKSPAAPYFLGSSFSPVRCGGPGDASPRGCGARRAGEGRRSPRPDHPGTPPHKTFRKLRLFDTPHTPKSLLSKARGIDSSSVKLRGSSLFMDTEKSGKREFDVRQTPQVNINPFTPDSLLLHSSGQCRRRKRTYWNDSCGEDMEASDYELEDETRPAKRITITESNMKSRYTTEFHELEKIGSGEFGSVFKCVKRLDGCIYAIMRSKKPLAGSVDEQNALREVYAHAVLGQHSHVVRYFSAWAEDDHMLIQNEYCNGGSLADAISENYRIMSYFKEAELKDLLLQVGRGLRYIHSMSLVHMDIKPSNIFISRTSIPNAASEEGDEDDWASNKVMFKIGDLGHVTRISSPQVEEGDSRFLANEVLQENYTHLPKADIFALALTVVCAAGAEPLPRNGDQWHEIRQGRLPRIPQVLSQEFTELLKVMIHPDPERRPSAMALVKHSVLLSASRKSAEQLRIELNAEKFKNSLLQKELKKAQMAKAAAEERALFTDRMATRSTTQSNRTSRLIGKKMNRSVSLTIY
PKD1 inh – inhibitors of human PKD1 kinase, biochemical, fluorescence polarization; PKD1 kinase fluorescence polarization assay; inhibition, % (no concentration beside the values); actives 0.056% (n = 200,000); Serine/threonine-protein kinase D1 (Homo sapiens), Q15139; in the data active means inhibition above about 50%
RBBP9 inhibitor – human RBBP9 inhibitors, primary screen, biochemical, fluorescence polarization, FP-Rh probe, HTS; Serine hydrolase RBBP9 (Homo sapiens), O75884; recombinant RBBP9; inhibition, % at 7.94 µM; actives 0.2% (n = 220,000); AID 1515, 2009;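 active means inhibition above the campaign mean of all tested compounds plus 3 SD, cut at about 14% in these data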;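 further: plate controls were DMSO wells with RBBP9 for no effect and wells lacking RBBP9 protein for full effect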
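System: RBBP9 protein | Quantity: 2.5 µM RBBP9 dispensing solution, before mixing | Reagent: FP-Rh probe, 375 nM dispensing solution | Timing: Enzyme-compound preincubation 30 min, then probe labeling 45 min, 25 °C | Measured by: Fluorescence polarization | Read-out: % inhibition | Replication: One well per compound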
* marks the source's active call; other numbers are inactive results; · = no result given. This is a sample that favours compounds with a hit; in the whole collection about 2.2% have one here.

SMILES | p97 inhibitor | Arbovirus inh | DTT redox prof | Wee1 stabilizer | PKD1 inh | RBBP9 inhibitor
O=C(COc1ccc(Cl)cc1)Nc1ccc(Cc2ccncc2)cc1 | -5.5 | 11.9 | -0.6 | -2.1 | 1.4 | -8.1
O=C(Nc1ccc(Cl)cc1)c1ccc(OC2CSC2)cc1 | -1.0 | 19.5 | -0.2 | 20.9* | -11.6 | -11.1
Cc1cc(C(=O)CSc2nnc(-c3ccco3)o2)c(C)n1Cc1ccco1 | -2.9 | 31.1* | -1.2 | -1.9 | -10.4 | -6.5
Oc1ccccc1/C=C/c1noc(-c2ccccc2O)n1 | 4.2 | 24.9 | 0.7 | 9.2* | -2.1 | 2.4
CN1CCN(C(=S)c2ccc(Cl)cc2)CC1 | 1.5 | 0.1 | 0.2 | -0.3 | -0.5 | 1.2
COCC(=O)OCC(=O)Nc1cc(C)c(C)cc1[N+](=O)[O-] | 0.8 | 0.8 | 0.1 | 17.4* | -7.5 | -4.3
O=C1OCC2=C1C(c1ccccc1)CC(=O)N2c1ccc(F)cc1 (stereo unspecified) | -1.2 | 3.4 | 10.2 | 3.9 | 3.1 | 3.7
O=C(Nc1sc2c(c1C(=O)O)CCCCC2)c1ccccc1 | 5.8 | 68.8* | 0.3 | 1.8 | 10.4 | -2.3
CC(=O)c1cc(C(=O)N2CCc3c([nH]c4ccccc34)C2CC(C)C)[nH]n1 (stereo unspecified) | 0.6 | 0.3 | -0.9 | -0.2 | -2.2 | -1.0
CCOC(=O)N1CCC(Nc2c(Nc3cccc(CC)c3)c(=O)c2=O)CC1 | 0.4 | 36.2* | 3.0 | 0.8 | 8.5 | -2.9
Cc1nnc2n(CCc3ccccc3)c(=O)c3c4c(sc3n12)CCCC4 | 2.4 | · | -1.1 | 9.3* | -4.8 | 5.0
Cc1ccc(C(=O)Nc2ccc3cn[nH]c3c2)cc1S(=O)(=O)N1CCOCC1 | 6.3 | -9.2 | -1.3 | 9.7* | -7.2 | -8.9
O=c1[nH]c(N/N=C/c2ccccc2)nc2ccccc12 | 4.0 | -9.3 | 3.9 | 10.5* | -10.0 | -4.8
O=c1c2cnn(-c3ccc(F)cc3)c2ncn1Cc1ccccc1 | 1.1 | -0.6 | -0.8 | -1.6 | -3.4 | -0.8
CCOC(=O)c1ccc(NC(=O)c2ccc(C)c(S(=O)(=O)N3CCOCC3)c2)cc1 | -2.0 | 32.6* | 0.0 | 4.3 | -6.7 | -4.8
CC(=O)Oc1ccccc1-n1c(C)nc(=O)c(-c2ccccc2)c1C | 3.3 | · | · | -1.7 | · | -0.5
CN=c1scc(-c2ccccc2F)n1/N=C/c1ccc[nH]1 | -2.9 | -9.6 | -1.2 | -5.8 | 8.8 | 0.0
CCN(CC)c1ccc(/C=N/NC(=O)c2ccoc2C)c(O)c1 | -8.3 | · | · | -3.5 | · | -3.7
COc1ccc(C(=O)Nc2sc3c(c2C(=O)O)CC(C)(C)OC3)cc1 | 3.0 | 34.2* | -0.4 | 2.3 | -3.9 | -8.4
CC(C)(C)OC(=O)NCCC(=O)N/N=C/c1cccc2nccnc12 | -8.0 | · | · | 9.3* | · | -1.6
CCn1nc(C)c(NC(=O)Nc2cccc(Cl)c2Cl)c1C | 0.5 | 32.5* | 0.5 | -0.3 | 1.4 | -4.9
CC/C(=N\NC(=O)c1csc(C)c1C)c1cccs1 | -1.8 | 1.6 | 19.0 | -0.9 | -6.3 | -1.1
NC(=O)c1sc2nc3c(c(-c4ccco4)c2c1N)CCC3 | 14.4 | 12.9 | 0.0 | 0.1 | 20.2 | -3.8
Cc1ccc(C(CC(=O)c2ccco2)SCCO)cc1 (stereo unspecified) | 0.8 | 3.2 | 1.6 | 10.6* | 1.0 | 2.5
CN(C)c1ccc(C(=S)N2CCN(c3ccc([N+](=O)[O-])cc3)CC2)cc1 | -9.5 | · | · | 6.5 | · | -9.7
SMILES | p97 inhibitor | Arbovirus inh | DTT redox prof | Wee1 stabilizer | PKD1 inh | RBBP9 inhibitor
COc1ccccc1/C=C(/NC(=O)c1ccc(Cl)cc1Cl)C(=O)O | 0.0 | -3.0 | -0.2 | 2.7 | -6.4 | -2.3
CSc1cccc(NC(=O)Nc2nc3c(C)cccc3s2)c1 | -2.0 | · | · | -1.4 | · | 1.6
COc1cc(C(=O)Nc2nc(-c3ccc(F)cc3)cs2)ccc1OCC(=O)N1CCOCC1 | 0.3 | 83.3* | 0.0 | -3.2 | -2.6 | -0.9
CCC(=O)N/C(=N/c1nc(C)cc(C)n1)Nc1ccccc1 | 1.0 | · | · | 0.5 | · | -1.6
C=CCN=C1SC(C)(C)C(=O)N1S(=O)(=O)c1ccc(C)cc1 | 0.6 | -2.7 | -0.6 | -1.2 | 6.8 | 4.1
COC(=O)c1ccccc1NC(=S)NC(=O)c1cccc2ccccc12 | 33.8* | -43.1 | -13.0 | -1.5 | 0.3 | -6.9
COc1cccc(C2=NOC(C(=O)Nc3cccnc3Cl)C2)c1 (stereo unspecified) | -5.5 | -1.3 | -1.1 | -1.7 | -5.2 | -12.5
N#Cc1c(Cl)c(Cl)c2nnc(-c3ccc(Br)cc3)n2c1Cl | 3.3 | -19.2 | -4.8 | -2.8 | 0.5 | -3.6
NC(=O)N(CCC(=O)O)c1ccccc1 | 8.2 | 4.6 | -0.3 | 10.1* | 7.8 | -2.2
Nc1nc(CCOc2ccc(F)cc2)cs1 | 2.2 | 0.3 | -0.3 | 4.5 | 12.3 | -2.3
O=C(Nc1nnc(-c2cccs2)o1)c1cc(-c2ccccc2)nc2ccccc12 | 9.6 | -10.6 | 0.7 | 9.5* | -7.2 | -9.4
Cc1c2cnn(-c3ccccc3)c(=O)c2c(C)n1CCCC(=O)NCCN1CCN(C)CC1 | -0.2 | · | · | -2.5 | · | -10.0
CCOC(=O)N1CCN(C(=O)Cn2cc3c(n2)CCCC3)CC1 | 3.6 | 0.7 | -0.5 | 10.5* | -2.5 | 0.6
CCOC(=O)C1=C(C)C2C3C(=O)N(c4cc(C)ccc4C)C(=O)C3C1(C)C1C(=O)N(c3cc(C)ccc3C)C(=O)C21 (stereo unspecified) | 5.6 | 2.9 | 0.3 | 9.1* | -6.8 | -3.7
COc1cccc(CNS(=O)(=O)c2ccc3c(c2)CCN3C(=O)C2CC2)c1 | 0.3 | -4.3 | 15.9 | 9.2* | 9.1 | 0.1
O=C(O)/C(=C/c1ccco1)NC(=O)c1ccccc1 | 1.8 | -11.2 | 0.1 | 0.1 | -4.3 | -2.5
C#CCNC(=O)C1=C[C@H](C)[C@@H](CCCO)[C@H](OCC)O1 | 2.8 | 4.4 | 1.0 | -0.4 | -7.9 | 4.1
O=C(Cn1nc(-c2ccc(Cl)cc2)c2ccccc2c1=O)NN1CCOCC1 | 1.8 | · | · | -1.2 | · | -1.4
CCn1c2ccc(F)cc2c2nnc(NN)nc21 | -1.3 | -13.2 | -0.8 | -0.7 | -14.4 | -3.4
